{"source": "PubChem BioAssay AID623950", "about": "(Broad Institute, 2012)", "note": "Activity calls are given as the source filed them.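 Rule for the calls: active = compounds lowering cell ATP signal with fitted IC50 at most twice the highest tested dose; inconclusive = flat fit with 30 to 70% signal loss, or poor fit; inactive = the rest.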", "data": [{"tested_on": "HeLa viability, CellTiter-Glo ATP luminescence", "assay": "HeLa cell cytotoxicity, dose response, cytotoxicity control for pyoverdine inhibitor project, CellTiter-Glo luminescence, dry powder samples (AID 623950)", "conditions": "not given", "procedure,_shortened": "(§1)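 Material: HeLa cells; quantity: 2,500 HeLa cells per well; medium: phenol red-free DMEM with 10% fetal bovine serum; dosing: compound dose series in threefold dilution steps; incubation: 24 h cell growth, 48 h compound exposure; detection: CellTiter-Glo luminescence as viability measure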", "values": [{"smiles": "Cc1ccc(C(C#N)c2ccc(Cl)cc2)nc1C#N", "note": "(stereo not drawn)", "IC50": "> 100 µM (inactive)"}, {"smiles": "N#CC(c1ccc(F)cc1)c1ccc(C(F)(F)F)c(Cl)n1", "note": "(stereo not drawn)", "IC50": "35.7 µM"}, {"smiles": "N#CC(c1cccc(Cl)n1)c1ccc(Cl)cc1Cl", "note": "(stereo not drawn)", "IC50": "> 100 µM (inactive)"}, {"smiles": "N#CC(c1ccc(C(F)(F)F)c(Cl)n1)c1ccc(Cl)cc1F", "note": "(stereo not drawn)", "IC50": "48.4 µM"}, {"smiles": "N#CC(c1ccc(C(F)(F)F)cc1)c1ccc(C(F)(F)F)c(Cl)n1", "note": "(stereo not drawn)", "IC50": "38.1 µM"}, {"smiles": "N#CC(c1ccc(C(F)(F)F)cc1)c1cccc(C(F)(F)F)n1", "note": "(stereo not drawn)", "IC50": "> 100 µM (inactive)"}, {"smiles": "N#CC(c1ccc(C(F)(F)F)c(Cl)n1)c1ccc(Cl)cc1Cl", "note": "(stereo not drawn)", "IC50": "26.7 µM"}]}, {"tested_on": "not listed separately", "assay": "HeLa cell cytotoxicity, dose response, cytotoxicity control for pyoverdine inhibitor project, CellTiter-Glo luminescence, dry powder samples (AID 623950)", "conditions": "HeLa viability, CellTiter-Glo ATP luminescence; at 50 µM (top of the series)", "procedure,_shortened": "as §1", "values": [{"smiles": "Cc1cccc(C(C#N)c2ccc(Cl)cc2)n1", "note": "(stereo not drawn)", "activity change, negative = toxicity": "-4.38% (inactive)"}, {"smiles": "N#Cc1cccc(C(C#N)c2ccc(Cl)cc2)n1", "note": "(stereo not drawn)", "activity change, negative = toxicity": "-0.235% (inactive)"}, {"smiles": "N#CC(c1ccc(Cl)cc1)c1ccc(Cl)cn1", "note": "(stereo not drawn)", "activity change, negative = toxicity": "-2.34% (inactive)"}, {"smiles": "N#CC(CC1CC1)c1ccc(Cl)cc1", "note": "(stereo not drawn)", "activity change, negative = toxicity": "4.91% (inactive)"}, {"smiles": "CCCCC(C#N)c1ccc(F)cc1", "note": "(stereo not drawn)", "activity change, negative = toxicity": "4.15% (inactive)"}, {"smiles": "N#CC(c1cccc(C(F)(F)F)n1)c1ccccc1OC(F)(F)F", "note": "(stereo not drawn)", "activity change, negative = toxicity": "6.21% (inactive)"}, {"smiles": "N#CC(c1cccc(C(F)(F)F)n1)c1ccc(Cl)cc1F", "note": "(stereo not drawn)", "activity change, negative = toxicity": "-5.15% (inactive)"}, {"smiles": "COc1cccc(C(C#N)c2ccc(F)cc2)n1", "note": "(stereo not drawn)", "activity change, negative = toxicity": "-7.47% (inactive)"}, {"smiles": "CC(C)CC(C#N)c1ccc(Cl)cc1", "note": "(stereo not drawn)", "activity change, negative = toxicity": "-0.673% (inactive)"}, {"smiles": "Cc1ccc(C(C#N)c2ccc(F)cc2)nc1C#N", "note": "(stereo not drawn)", "activity change, negative = toxicity": "-12.8% (inactive)"}, {"smiles": "CCCCC(C#N)c1ccc(Cl)cc1F", "note": "(stereo not drawn)", "activity change, negative = toxicity": "-1.43% (inactive)"}, {"smiles": "N#CC(c1ccc(Cl)cc1Cl)c1ncccc1Cl", "note": "(stereo not drawn)", "activity change, negative = toxicity": "-10.4% (inactive)"}, {"smiles": "N#CC(c1ccc(C(F)(F)F)c(Cl)n1)c1ccccc1OC(F)(F)F", "note": "(stereo not drawn)", "activity change, negative = toxicity": "-4.77% (inactive)"}, {"smiles": "Cc1ccc(C(C#N)c2ccc(Cl)cc2)nc1", "note": "(stereo not drawn)", "activity change, negative = toxicity": "4.52% (inactive)"}, {"smiles": "N#Cc1cccc(C(C#N)c2ccc(Cl)cc2Cl)n1", "note": "(stereo not drawn)", "activity change, negative = toxicity": "7.33% (inactive)"}, {"smiles": "N#CC(c1ccc(F)cc1)c1cccc(C(F)(F)F)n1", "note": "(stereo not drawn)", "activity change, negative = toxicity": "4.89% (inactive)"}, {"smiles": "N#CC(c1cccc(Cl)n1)c1ccc(Cl)cc1F", "note": "(stereo not drawn)", "activity change, negative = toxicity": "-3.91% (inactive)"}, {"smiles": "N#CC(c1ccc(Cl)cc1)c1ncccc1Cl", "note": "(stereo not drawn)", "activity change, negative = toxicity": "-0.68% (inactive)"}, {"smiles": "CC(C#N)(c1ccc(Cl)cc1)c1ccc(C(F)(F)F)cn1", "note": "(stereo not drawn)", "activity change, negative = toxicity": "-9.2% (inactive)"}, {"smiles": "N#CC(c1ccc(Cl)cc1)c1ccc(C(F)(F)F)cn1", "note": "(stereo not drawn)", "activity change, negative = toxicity": "-0.58% (inactive)"}, {"smiles": "N#Cc1cccc(C(C#N)c2ccc(Cl)cc2F)n1", "note": "(stereo not drawn)", "activity change, negative = toxicity": "4.41% (inactive)"}, {"smiles": "Cc1ccc(C(C#N)c2ccccc2OC(F)(F)F)nc1C#N", "note": "(stereo not drawn)", "activity change, negative = toxicity": "-0.14% (inactive)"}, {"smiles": "N#Cc1cccc(C(C#N)c2ccccc2OC(F)(F)F)n1", "note": "(stereo not drawn)", "activity change, negative = toxicity": "-3.3% (inactive)"}, {"smiles": "CCCC(C#N)c1ccc(Cl)cc1", "note": "(stereo not drawn)", "activity change, negative = toxicity": "2.14% (inactive)"}, {"smiles": "N#CC(c1cccc(Cl)n1)c1ccccc1OC(F)(F)F", "note": "(stereo not drawn)", "activity change, negative = toxicity": "-11% (inactive)"}, {"smiles": "N#CC(c1ccc(C(F)(F)F)cc1)c1cccc(Cl)n1", "note": "(stereo not drawn)", "activity change, negative = toxicity": "-3.15% (inactive)"}, {"smiles": "CCCCC(C#N)c1ccc(C(F)(F)F)cc1", "note": "(stereo not drawn)", "activity change, negative = toxicity": "4.97% (inactive)"}, {"smiles": "CCCCC(C#N)c1ccccc1OC(F)(F)F", "note": "(stereo not drawn)", "activity change, negative = toxicity": "8.75% (inactive)"}, {"smiles": "CCCCC(C#N)c1ccc(Cl)cc1", "note": "(stereo not drawn)", "activity change, negative = toxicity": "1.19% (inactive)"}, {"smiles": "N#CC(c1ccc(Cl)cc1)c1cccc(C(F)(F)F)n1", "note": "(stereo not drawn)", "activity change, negative = toxicity": "-8.05% (inactive)"}, {"smiles": "CCCCC(C#N)c1ccc(Cl)cc1Cl", "note": "(stereo not drawn)", "activity change, negative = toxicity": "0.128% (inactive)"}]}]}
